Assay results pooled from the literature.
Protocols differ between the studies behind these lines.
Organism: Staphylococcus epidermidis
Read-out: microbial growth

Structure (SMILES) | technique | strain | time | MIC
CC(C)Oc1c(NC(=O)c2ccc(NC(=O)[C@H](CC(N)=O)NC(=O)c3ccc(NC(=O)c4ccc(C#N)s4)cc3)cc2)ccc(C(=O)Nc2ccc(C(=O)O)cc2)c1O | – | DSM28765 | – | 0.5 µg/mL
NCCCC[C@H](N)C(=O)Nc1ccc(-n2nc(C(F)(F)F)cc2-c2ccc3c(ccc4ccccc43)c2)cc1 | broth dilution | ATCC35984 | 24 h | 4 µg/mL
CC(C)Oc1c(-n2cc(-c3ccc(NC(=O)C(CC(N)=O)NC(=O)c4ccc(NC(=O)c5ccc(C#N)cc5)cc4)cc3)nn2)ccc(C(=O)Nc2ccc(C(=O)O)cc2)c1O (centres unmarked) | – | DSM28765 | – | 0.125 µg/mL
O=C(O)CN1C(=O)/C(=C/c2c3ccccc3c(-c3ccc(N(c4ccccc4)c4ccccc4)cc3)c3ccccc23)SC1=S | broth dilution | ATCC12228 | – | > 1000 µg/mL
CC(C)Oc1c(NC(=O)c2ccc(NC(=O)c3ccc(NC(=O)[C@H](CC(N)=O)NC(=O)c4ccc(NC(=O)c5ccc(C#N)s5)cc4)cc3)c(OC(C)C)c2O)ccc(C(=O)O)c1O | – | DSM28765 | – | ≤ 0.03 µg/mL
CN[C@H](CC(C)C)C(=O)N[C@H]1C(=O)N[C@@H](CC(N)=O)C(=O)N[C@H]2C(=O)N[C@H]3C(=O)N[C@H](C(=O)N[C@H](C(=O)O)c4cc(O)cc(O)c4-c4cc3ccc4O)[C@H](O)c3ccc(c(Cl)c3)Oc3cc2cc(c3O[C@@H]2O[C@H](CO)[C@@H](O)[C@H](O)[C@H]2O[C@H]2C[C@](C)(N)[C@H](O)[C@H](C)O2)Oc2ccc(cc2Cl)[C@H]1O | broth dilution | ATCC12228 | – | 0.98 µg/mL
NCCCC[C@H](N)C(=O)Nc1ccc(-n2nc(C(F)(F)F)cc2-c2ccc3c(c2)Nc2ccccc2S3)cc1 | broth dilution | ATCC35984 | 24 h | 4 µg/mL
CC[C@H]1OC(=O)[C@H](C)[C@@H](O[C@H]2C[C@@](C)(OC)[C@@H](O)[C@H](C)O2)[C@H](C)[C@@H](O[C@@H]2O[C@H](C)C[C@H](N(C)C)[C@H]2O)[C@](C)(O)C[C@@H](C)C(=O)[C@H](C)[C@@H](O)[C@]1(C)O | broth dilution | 12228 | – | 0.78 µM
O=C(Nc1ncc([N+](=O)[O-])s1)C1CCCCC1 | broth dilution | – | – | 31.3 µM
NC[C@H]1O[C@H](O[C@H]2[C@H](O)[C@@H](O[C@H]3O[C@H](CO)[C@@H](O)[C@H](N)[C@H]3O)[C@H](N)C[C@@H]2N)[C@H](N)C[C@@H]1O | broth dilution | 12228 | – | 0.78 µM
O=C(O)CN1C(=O)/C(=C/c2c3ccccc3c(-c3ccc(N(c4ccccc4)c4ccccc4)cc3)c3ccccc23)NC1=S | broth dilution | ATCC12228 | – | > 1000 µg/mL
